Format in all cases: functional, cell-based
The nature of assay [1]: Cytotoxicity against human PANC1 cells after 48 hrs by MTT assay. The following applies: PANC-1, 48 h. Summed up:
(§1)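 Cells seeded at 10⁴ per well in DMEM with 10% FBS and grown overnight. Compound at a range of concentrations for 48 h, in triplicate. MTT (5 mg mL⁻¹ stock) added for the last 4 h, formazan dissolved in DMSO, absorbance read at 570 nm. Percent inhibition used to derive IC50. Values are mean ± SEM of at least three independent experiments.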
A general note: Tetrazolium assays rely on reduction of a dye to a coloured formazan, in cell work by metabolically active cells.

Assay [2] in a line: Cytotoxicity against human H460 cells after 48 hrs by MTT assay. The note with it: NCI-H460, 48 h. The method in brief:
as §1

The next assay deals with MCF7. The assay can be described thus: Cytotoxicity against human MCF7 cells after 48 hrs by MTT assay. The note with it: MCF7, 48 h. The method in brief:
as §1

Another assay concerns SK-OV-3. The assay can be described thus: Cytotoxicity against human SKOV3 cells after 48 hrs by MTT assay. The note with it: SK-OV-3, 48 h. Summed up:
as §1

A further assay relates to EJ. The assay is described as follows: Cytotoxicity against human EJ cells after 48 hrs by MTT assay. Summed up:
as §1

Another assay deals with SMMC-7721. The assay is described as follows: Cytotoxicity against human SMMC7721 cells after 48 hrs by MTT assay. The note with it: SMMC-7721, 48 h. The method in brief: as §1
A short description of assay [3]: Cytotoxicity against human SGC7901 cells after 48 hrs by MTT assay. The following applies: SGC-7901, 48 h. Summed up: as §1

The IC50 is the point on the concentration scale where inhibition reaches its midpoint. A high value points to lower potency.

Consider `CC(C)=CCC/C(C)=C/CC/C(C)=C/CSc1ccccc1C(=O)N1CCN(C(=O)c2ccccc2SC/C=C(\C)CC/C=C(\C)CCC=C(C)C)CC1`, for which the IC50 (in assay [1]; in assay [2]; with MCF7; in the assay on SK-OV-3; in the assay on EJ; in the assay with SMMC-7721) was greater than 50 µM throughout. In assay [3], this compound registered a half-maximal inhibitory concentration (IC50) greater than 50 µM.
As for `CC(C)=CCC/C(C)=C/CC/C(C)=C/CSc1ccccc1C(=O)NCCCN`, the IC50 in assay [1] stood at 11.8 µM; in assay [2] it was 20.4 µM; in the assay with MCF7, 13.7 µM; with SK-OV-3 it was 12.3 µM; with EJ, 17.2 µM; with SMMC-7721, 10.6 µM. For the same compound, in assay [3], half-maximal inhibition (IC50) was put at 12.8 µM.
Take `CNC(=O)c1cc(Oc2ccc(NC(=O)Nc3ccc(Cl)c(C(F)(F)F)c3)cc2)ccn1` [SORAFENIB]: the concentration for half-maximal inhibition (IC50) in assay [1] was found to be 12.3 µM; in assay [2] it was 10.8 µM; with MCF7, 9.12 µM; in the assay with SK-OV-3, 9.25 µM; in the assay with EJ, 22.9 µM; in the assay on SMMC-7721, 18.7 µM. The compound also registered an IC50 in assay [3] of 11.5 µM.
Take `CC(C)=CCC/C(C)=C/CC/C(C)=C/CSc1ccccc1C(=O)NCCN`: the half-inhibitory concentration (IC50) in assay [1] was greater than 50 µM; in assay [2], 36 µM; in the assay with MCF7, 28.7 µM; with SK-OV-3, 31.6 µM; in the assay with EJ, greater than 50 µM; in the assay on SMMC-7721, 25.2 µM. For the same compound, half-maximal inhibition in assay [3] (IC50) required 33.8 µM.
As to `CC(C)=CCC/C(C)=C/CC/C(C)=C/CSc1ccccc1C(=O)N1CCNCC1`, the half-maximal inhibitory concentration (IC50) in assay [1] is 22.5 µM; in assay [2], 26.3 µM; in the assay with MCF7, 34.1 µM; with SK-OV-3, greater than 50 µM; in the assay with EJ it was 27.5 µM; in the assay on SMMC-7721, 32.4 µM. This compound also came in with an IC50 in assay [3] of 25.7 µM.
In the case of `CC(C)=CCC/C(C)=C/CC/C(C)=C/CSc1ccccc1C(=O)NCCCCN`, the IC50 in assay [1] amounted to 10.5 µM; in assay [2], 12.5 µM; in the assay on MCF7, 11.2 µM; with SK-OV-3, 7.8 µM; in the assay with EJ it was 13.1 µM; in the assay with SMMC-7721, 15 µM. In assay [3], 11.2 µM corresponded to half-maximal inhibition (IC50).
As for `CC(C)=CCC/C(C)=C/CC/C(C)=C/CSc1ccccc1C(=O)NCCCCCCN`, the IC50 in assay [1] was determined as 8.69 µM; in assay [2], 7.52 µM; in the assay with MCF7 it was 8.01 µM; with SK-OV-3, 7.66 µM; in the assay on EJ, 10.1 µM; in the assay with SMMC-7721 it was 7.93 µM. Moreover, the IC50 in assay [3] was found to be 7.87 µM.
Take `CC(C)=CCC/C(C)=C/CC/C(C)=C/CSc1ccccc1C(=O)NCCCCNC(=O)c1ccccc1SC/C=C(\C)CC/C=C(\C)CCC=C(C)C`: the IC50 was greater than 50 µM in assay [1]; greater than 50 µM in assay [2]; 45.8 µM in the assay on MCF7; greater than 50 µM with SK-OV-3; greater than 50 µM with EJ; greater than 50 µM in the assay with SMMC-7721. Further, the IC50 in assay [3] is greater than 50 µM.
As to `CC(C)=CCC/C(C)=C/CC/C(C)=C/CSc1ccccc1C(=O)NCCOCCNC(=O)c1ccccc1SC/C=C(\C)CC/C=C(\C)CCC=C(C)C`, the IC50 came to 29.8 µM in assay [1]; 43.5 µM in assay [2]; 30 µM in the assay on MCF7; 34.4 µM in the assay with SK-OV-3; 27.8 µM in the assay with EJ; 29 µM in the assay on SMMC-7721. In addition, in assay [3], 43.8 µM corresponded to half-maximal inhibition (IC50).
For `CC(C)=CCC/C(C)=C/CC/C(C)=C/CSc1ccccc1C(=O)NCCNC(=O)c1ccccc1SC/C=C(\C)CC/C=C(\C)CCC=C(C)C`, the IC50 (in assay [1]; in assay [2]; with MCF7; in the assay on SK-OV-3; with EJ; in the assay with SMMC-7721) was greater than 50 µM throughout. The compound further had an IC50 in assay [3] greater than 50 µM.
In the case of `CC(C)=CCC/C(C)=C/CC/C(C)=C/CSc1ccccc1C(=O)NCCCNC(=O)c1ccccc1SC/C=C(\C)CC/C=C(\C)CCC=C(C)C`, the IC50 (in assay [1]; in assay [2]; with MCF7; with SK-OV-3; in the assay on EJ; in the assay on SMMC-7721) was greater than 50 µM throughout. In assay [3], this compound yielded a 50% inhibitory concentration (IC50) greater than 50 µM.

Values taken from ChEMBL document CHEMBL3102776, “Synthesis and biological evaluation of farnesylthiosalicylamides as potential anti-tumor agents” (Bioorg Med Chem, 2014).
